# Experimental data as given in ChEMBL document CHEMBL3588757, “Structure-based design, synthesis and biological testing of piperazine-linked bis-epipodophyllotoxin etoposide analogs” (Bioorg Med Chem, 2015).
# Activity calls are given as the source filed them. No cut-off for these calls is given here.
# Tests used:
# K562 = assay: Induction of DNA double strand breaks in human K562 cells assessed as increase in gamma-H2AX level at 25 uM after 4 hrs by chemiluminescence analysis; assay type: functional, cell-based
# Outline: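 K562 cells (3.4 × 10^5/mL) exposed 4 h at 37 °C to 25 µM drug or DMSO. Lysed in Tris pH 6.7/SDS buffer; 50 µg protein on 14% SDS-PAGE, PVDF blot. Rabbit anti-γH2AX (1:1000, overnight), GAPDH loading control, HRP secondary. Chemiluminescence imaged by CCD.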
# LOX IMVI = assay: Cytotoxicity against human LOXIMVI cells assessed as cell growth at 50 uM by SRB assay; assay type: functional; conditions: read-out: Activity
# UACC-62 [1] = assay: Cytotoxicity against human UACC62 cells assessed as cell growth at 50 uM by SRB assay; assay type: functional; conditions: read-out: Activity
# OVCAR-8 [2] = assay: Cytotoxicity against human OVCAR8 cells assessed as cell growth at 50 uM by SRB assay; assay type: functional; conditions: read-out: Activity
# ACHN = assay: Cytotoxicity against human ACHN cells assessed as cell growth at 50 uM by SRB assay; assay type: functional; conditions: read-out: Activity
# PC-3 = assay: Cytotoxicity against human PC3 cells assessed as cell growth at 50 uM by SRB assay; assay type: functional; conditions: read-out: Activity
# T47D [3] = assay: Cytotoxicity against human T47D cells assessed as cell growth at 50 uM by SRB assay; assay type: functional; conditions: read-out: Activity
# MOLT-4 [4] = assay: Cytotoxicity against human MOLT4 cells by SRB assay; assay type: functional
# Outline: (§1)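 NCI-60 panel screen; 5-dose testing giving GI50 per cell line, plus a single 10 µM one-dose test. Method details not given beyond the NCI screen.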
# RPMI-8226 [5] = assay: Cytotoxicity against human RPMI8226 cells by SRB assay; assay type: functional; outline: as §1
# U-251 = assay: Cytotoxicity against human U251 cells by SRB assay; assay type: functional; outline: as §1
# UACC-62 [6] = assay: Cytotoxicity against human UACC62 cells by SRB assay; assay type: functional; outline: as §1
# IGROV-1 = assay: Cytotoxicity against human IGROV1 cells by SRB assay; assay type: functional; outline: as §1
# [7] = Cytotoxicity against human NCI-ADR-RES cells by SRB assay; assay type: functional; outline: as §1
# 786-0 [8] = assay: Cytotoxicity against human 786-0 cells by SRB assay; assay type: functional
# [9] = Cytotoxicity against human Hs578T cells by SRB assay; assay type: functional; conditions: Hs-578T
# Outline: (§2)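 Measured in the NCI-60 human tumour cell line panel using five-dose testing. Growth was recorded at each dose for each cell line, and a GI50 was derived for each line.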
# RPMI-8226 [10] = assay: Cytotoxicity against human RPMI8226 cells assessed as cell growth at 0.005 uM by SRB assay; assay type: functional; conditions: read-out: Activity
# HCT-116 = assay: Cytotoxicity against human HCT116 cells assessed as cell growth at 0.005 uM by SRB assay; assay type: functional; conditions: read-out: Activity; outline: as §2
# SNB-75 = assay: Cytotoxicity against human SNB75 cells assessed as cell growth at 0.005 uM by SRB assay; assay type: functional; conditions: read-out: Activity
# M14 = assay: Cytotoxicity against human M14 cells assessed as cell growth at 0.005 uM by SRB assay; assay type: functional; conditions: read-out: Activity
# OVCAR-5 = assay: Cytotoxicity against human OVCAR5 cells assessed as cell growth at 0.005 uM by SRB assay; assay type: functional; conditions: read-out: Activity
# OVCAR-8 [11] = assay: Cytotoxicity against human OVCAR8 cells assessed as cell growth at 0.005 uM by SRB assay; assay type: functional; conditions: read-out: Activity
# [12] = Cytotoxicity against human NCI-ADR-RES cells assessed as cell growth at 0.005 uM by SRB assay; assay type: functional; conditions: read-out: Activity
# NCI-H226 [13] = assay: Cytotoxicity against human NCI-H226 cells assessed as cell growth at 0.05 uM by SRB assay; assay type: functional; conditions: read-out: Activity
# SW-620 = assay: Cytotoxicity against human SW620 cells assessed as cell growth at 0.05 uM by SRB assay; assay type: functional; conditions: read-out: Activity
# UACC-62 [14] = assay: Cytotoxicity against human UACC62 cells assessed as cell growth at 0.05 uM by SRB assay; assay type: functional; conditions: read-out: Activity
# SN12C = assay: Cytotoxicity against human SN12C cells assessed as cell growth at 0.05 uM by SRB assay; assay type: functional; conditions: read-out: Activity
# TK-10 = assay: Cytotoxicity against human TK10 cells assessed as cell growth at 0.05 uM by SRB assay; assay type: functional; conditions: read-out: Activity
# SK-MEL-5 = assay: Cytotoxicity against human SK-MEL-5 cells assessed as cell growth at 0.5 uM by SRB assay; assay type: functional; conditions: read-out: Activity
# DU-145 [15] = assay: Cytotoxicity against human DU145 cells assessed as cell growth at 0.5 uM by SRB assay; assay type: functional; conditions: read-out: Activity; outline: as §2
# CCRF-CEM = assay: Cytotoxicity against human CCRF-CEM cells assessed as cell growth at 5 uM by SRB assay; assay type: functional; conditions: read-out: Activity
# MOLT-4 [16] = assay: Cytotoxicity against human MOLT4 cells assessed as cell growth at 5 uM by SRB assay; assay type: functional; conditions: read-out: Activity
# A549 = assay: Cytotoxicity against human A549/ATCC cells assessed as cell growth at 5 uM by SRB assay; assay type: functional; conditions: read-out: Activity
# COLO 205 = assay: Cytotoxicity against human COLO205 cells assessed as cell growth at 5 uM by SRB assay; assay type: functional; conditions: read-out: Activity
# [17] = Cytotoxicity against human NCI-ADR-RES cells assessed as cell growth at 5 uM by SRB assay; assay type: functional; conditions: read-out: Activity
# 786-0 [18] = assay: Cytotoxicity against human 786-0 cells assessed as cell growth at 5 uM by SRB assay; assay type: functional; conditions: read-out: Activity
# DU-145 [19] = assay: Cytotoxicity against human DU145 cells assessed as cell growth at 5 uM by SRB assay; assay type: functional; conditions: read-out: Activity; outline: as §2
# T47D [20] = assay: Cytotoxicity against human T47D cells assessed as cell growth at 5 uM by SRB assay; assay type: functional; conditions: read-out: Activity
# NCI-H226 [21] = assay: Cytotoxicity against human NCI-H226 cells assessed as cell growth at 50 uM by SRB assay; assay type: functional; conditions: read-out: Activity
# [22] = read-out: LC50 (the source's name)
# [23] = read-out: pLC50 (the source's name) (converted)
smiles,measurement,setting,value
COc1cc([C@@H]2c3cc4c(cc3[C@@H](NC(=O)CN3CCN(CCCCCCN5CCN(CC(=O)N[C@@H]6c7cc8c(cc7[C@@H](c7cc(OC)c(O)c(OC)c7)[C@H]7C(=O)OC[C@@H]76)OCO8)CC5)CC3)[C@H]3COC(=O)[C@H]23)OCO4)cc(OC)c1O,Activity,K562,Active
same,growth at 50 µM,LOX IMVI,-8%
same,growth at 50 µM,UACC-62 [1],-5%
same,growth at 50 µM,OVCAR-8 [2],43%
same,growth at 50 µM,ACHN,37%
same,growth at 50 µM,PC-3,25%
same,growth at 50 µM,T47D [3],2%
same,GI50,MOLT-4 [4]; read-out: GI50,0.233 µM
same,CC50,MOLT-4 [4]; [22],> 50 µM
same,TGI,MOLT-4 [4]; read-out: TGI,> 50 µM
same,GI50,MOLT-4 [4]; read-out: pGI50 (converted),0.234 µM
same,CC50,MOLT-4 [4]; [23],> 50.1 µM
same,TGI,MOLT-4 [4]; read-out: pTGI (converted),> 50.1 µM
same,GI50,RPMI-8226 [5]; read-out: GI50,0.89 µM
same,CC50,RPMI-8226 [5]; [22],> 50 µM
same,TGI,RPMI-8226 [5]; read-out: TGI,4.9 µM
same,GI50,RPMI-8226 [5]; read-out: pGI50 (converted),0.891 µM
same,CC50,RPMI-8226 [5]; [23],> 50.1 µM
same,TGI,RPMI-8226 [5]; read-out: pTGI (converted),4.9 µM
same,GI50,U-251; read-out: GI50,1.56 µM
same,CC50,U-251; [22],> 50 µM
same,TGI,U-251; read-out: TGI,25.1 µM
same,GI50,U-251; read-out: pGI50 (converted),1.55 µM
same,CC50,U-251; [23],> 50.1 µM
same,TGI,U-251; read-out: pTGI (converted),25.1 µM
same,GI50,UACC-62 [6]; read-out: GI50,1.55 µM
same,CC50,UACC-62 [6]; [22],> 50 µM
same,TGI,UACC-62 [6]; read-out: TGI,35.7 µM
same,GI50,UACC-62 [6]; read-out: pGI50 (converted),1.55 µM
same,CC50,UACC-62 [6]; [23],> 50.1 µM
same,TGI,UACC-62 [6]; read-out: pTGI (converted),35.5 µM
same,GI50,IGROV-1; read-out: GI50,40 µM
same,CC50,IGROV-1; [22],> 50 µM
same,TGI,IGROV-1; read-out: TGI,> 50 µM
same,GI50,IGROV-1; read-out: pGI50 (converted),39.8 µM
same,CC50,IGROV-1; [23],> 50.1 µM
same,TGI,IGROV-1; read-out: pTGI (converted),> 50.1 µM
same,GI50,[7]; read-out: GI50,> 50 µM
same,CC50,[7]; [22],> 50 µM
same,TGI,[7]; read-out: TGI,> 50 µM
same,GI50,[7]; read-out: pGI50 (converted),> 50.1 µM
same,CC50,[7]; [23],> 50.1 µM
same,TGI,[7]; read-out: pTGI,> 50.1 µM
same,GI50,786-0 [8]; read-out: GI50,2.86 µM
same,CC50,786-0 [8]; [22],> 50 µM
same,TGI,786-0 [8]; read-out: TGI,31.7 µM
same,GI50,786-0 [8]; read-out: pGI50 (converted),2.88 µM
same,CC50,786-0 [8]; [23],> 50.1 µM
same,TGI,786-0 [8]; read-out: pTGI (converted),31.6 µM
same,GI50,[9]; read-out: GI50,8.93 µM
same,CC50,[9]; [22],> 50 µM
same,TGI,[9]; read-out: TGI,> 50 µM
same,GI50,[9]; read-out: pGI50 (converted),8.91 µM
same,CC50,[9]; [23],> 50.1 µM
same,TGI,[9]; read-out: pTGI (converted),> 50.1 µM
same,growth at 0.005 µM,RPMI-8226 [10],102%
same,growth at 0.005 µM,HCT-116,93%
same,growth at 0.005 µM,SNB-75,75%
same,growth at 0.005 µM,M14,89%
same,growth at 0.005 µM,OVCAR-5,93%
same,growth at 0.005 µM,OVCAR-8 [11],110%
same,growth at 0.005 µM,[12],104%
same,growth at 0.05 µM,NCI-H226 [13],87%
same,growth at 0.05 µM,SW-620,91%
same,growth at 0.05 µM,UACC-62 [14],90%
same,growth at 0.05 µM,SN12C,97%
same,growth at 0.05 µM,TK-10,98%
same,growth at 0.5 µM,SK-MEL-5,85%
same,growth at 0.5 µM,DU-145 [15],89%
same,growth at 5 µM,CCRF-CEM,7%
same,growth at 5 µM,MOLT-4 [16],6%
same,growth at 5 µM,A549,35%
same,growth at 5 µM,COLO 205,54%
same,growth at 5 µM,[17],107%
same,growth at 5 µM,786-0 [18],40%
same,growth at 5 µM,DU-145 [19],14%
same,growth at 5 µM,T47D [20],31%
same,growth at 50 µM,NCI-H226 [21],-2%
